Assay [1] deals with DeHa4. Description: fluoride ion probe, Lineweaver-Burk. Type of assay: biochemical, Delftia acidovorans. Conditions: pH 7, PBS, 37 °C, 28 h. The method in brief: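 Cobalt-affinity-purified enzyme from E. coli BL21 DE3 (pET15b), 250 μg in 0.5 mL with MFA (0.4–3 mM) or DFA (10–120 mM), 28 h, 250 rpm. Samples diluted in low-level TISAB and water, then read by fluoride electrode against NaF calibration (0–20 μM, second-order polynomial fit). Product equals fluoride for MFA and half of fluoride for DFA. Velocity is product per hour. 4–6 independent runs.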

Assay [2] concerns the target T1, DeHa2 (Delftia acidovorans, UniProt Q7DI63).
T1 sequence (Q7DI63 1-224): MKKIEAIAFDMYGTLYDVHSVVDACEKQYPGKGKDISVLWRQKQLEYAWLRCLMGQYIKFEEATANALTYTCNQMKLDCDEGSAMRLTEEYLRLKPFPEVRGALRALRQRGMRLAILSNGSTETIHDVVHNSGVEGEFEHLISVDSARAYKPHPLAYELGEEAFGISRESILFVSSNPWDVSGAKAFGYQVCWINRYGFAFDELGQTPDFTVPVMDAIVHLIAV
Description: fluoride ion probe, Lineweaver-Burk. Format: biochemical. Conditions: pH 7, PBS, 37 °C, 28 h.

The record followed here is article PMC11223199 (ACS Omega, 2024).

Each structure is given as a SMILES string.

For `O=C(O)C(F)F` [DFA, difluoroacetate], in assay [1], the Km came out at 39 ± 2.36 mM.

As for `O=C(O)CF` [MFA, monofluoroacetate], the Km in assay [2] came out at 5.47 ± 1.54 mM; in assay [1], 2.19 ± 0.37 mM.
